The structures appear in SMILES notation.

RNA-directed RNA polymerase, sequence (O39930 whole entry): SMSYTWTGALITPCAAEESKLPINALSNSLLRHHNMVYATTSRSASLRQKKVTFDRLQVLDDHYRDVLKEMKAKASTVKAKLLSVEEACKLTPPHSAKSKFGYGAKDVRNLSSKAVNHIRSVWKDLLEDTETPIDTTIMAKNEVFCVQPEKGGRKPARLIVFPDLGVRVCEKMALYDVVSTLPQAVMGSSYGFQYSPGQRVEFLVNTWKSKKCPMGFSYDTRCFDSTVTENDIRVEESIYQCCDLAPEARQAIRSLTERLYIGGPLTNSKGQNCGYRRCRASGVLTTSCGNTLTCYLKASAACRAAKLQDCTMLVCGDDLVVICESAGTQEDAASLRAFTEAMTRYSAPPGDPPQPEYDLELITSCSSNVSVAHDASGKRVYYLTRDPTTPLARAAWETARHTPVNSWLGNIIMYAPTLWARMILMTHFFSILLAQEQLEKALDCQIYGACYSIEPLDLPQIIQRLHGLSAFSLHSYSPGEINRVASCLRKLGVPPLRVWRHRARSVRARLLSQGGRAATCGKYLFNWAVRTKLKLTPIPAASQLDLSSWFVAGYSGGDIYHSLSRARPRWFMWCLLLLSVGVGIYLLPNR

One test addresses RNA-directed RNA polymerase (Hepacivirus hominis, UniProt O39930). As to the kind of experiment: Inhibition of wild-type HCV genotype 1b BK NS5B Cdelta55 RNA dependent RNA polymerase using RNA as substrate after 1 hr in presence of NTPs by [33P]-CTP based topcount assay.
Conditions: not given
Further details: species or system Hepatitis C virus (isolate BK).
The term IC50 denotes the point on the concentration scale where inhibition reaches its midpoint. On to `CC#C[C@@]1(O)[C@H](O)[C@@H](COP(=O)(O)OP(=O)(O)OP(=O)(O)O)O[C@H]1n1ccc(=O)[nH]c1=O`, for which the IC50 worked out at 0.16 µM.
On the same count and under the same terms, with `CC#C[C@@]1(F)[C@H](O)[C@@H](COP(=O)(O)OP(=O)(O)OP(=O)(O)O)O[C@H]1n1ccc(=O)[nH]c1=O` the figure was 9.9 µM.
Still for that read-out and setting: for `C#C[C@]1(O)[C@H](O)[C@@H](COP(=O)(O)OP(=O)(O)OP(=O)(O)O)O[C@H]1n1ccc(=O)[nH]c1=O` the value was 54 µM; for `CCCCCCN(C)C.CCCCCCN(C)C.CCCCCCN(C)C.CCCCCCN(C)C.C[C@@]1(F)[C@H](O)[C@@H](COP(=O)(O)OP(=O)(O)OP(=O)(O)O)O[C@H]1n1ccc(=O)[nH]c1=O`, 1.1 µM.
The same measure, in the same setting: for `C#C[C@@]1(O)[C@H](O)[C@@H](COP(=O)(O)OP(=O)(O)OP(=O)(O)O)O[C@H]1n1ccc(=O)[nH]c1=O` the value was 0.09 µM.
Turning to `C#C[C@@]1(F)[C@H](O)[C@@H](COP(=O)(O)OP(=O)(O)OP(=O)(O)O)O[C@H]1n1ccc(=O)[nH]c1=O`, the IC50 was found to be 3.6 µM.

Another test has as its system Hepatitis C virus. Kind of test: Antiviral activity against HCV genotype 1b Con1 infected in replicon cells after 3 days by real-time PCR analysis. The class given is functional, organism-based, Hepacivirus hominis. Particulars: isolate Con1, 72 h. The procedure, abridged:
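Con1 genotype 1b replicon cells plated at 5000/well one day before dosing; inhibitor added from DMSO in 10 serial twofold dilutions, triplicate, final 0.5% DMSO, 10% FBS. Harvest 3 days post-dose; replicon RNA measured by real-time RT-PCR (Taqman) normalised to GAPDH RNA; EC50 derived.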
For orientation: A replicon is a self-replicating genome or part of one, used to study replication in cells.
In general, EC50 refers to the concentration that produces a half-maximal response. Compound `CC#C[C@@]1(F)[C@H](O)[C@@H](CO)O[C@H]1n1ccc(=O)[nH]c1=O` gave an EC50 of more than 100 µM.
Take `C#C[C@@]1(O)[C@H](O)[C@@H](CO)O[C@H]1n1ccc(=O)[nH]c1=O`: the EC50 was more than 100 µM.
The same measure, in the same setting: with `CC#C[C@@]1(O)[C@H](O)[C@@H](CO)O[C@H]1n1ccc(=O)[nH]c1=O` the figure was more than 100 µM.

(Values after ChEMBL document CHEMBL4177623, “Concise syntheses and HCV NS5B polymerase inhibition of (2'R)-3 and (2'S)-2'-ethynyluridine-10 and related nucleosides” (Bioorg Med Chem Lett, 2017).)
